We go through eleven molecules from ChEMBL document CHEMBL1132224, “Synthesis and in vitro multidrug resistance modulating activity of a series of dihydrobenzopyrans and tetrahydroquinolines” (J Med Chem, 1999).

Usually logP stands for the decadic logarithm of the partition coefficient of the neutral form, usually between octanol and water. Lower therefore signals a more hydrophilic compound. By EC50 is commonly meant the concentration giving half of the maximal effect.

A short description of series [1]: Partition coefficient (logP). In kind it is physicochemical. To be noted: octanol/water. Put shortly:
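Computed, not measured: fragmentation method of Ghose et al. on a topological basis. Structures built and minimized with the MM2 force field. Conformation-independent log P values.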

A short description of series [2]: Lipophilicity (log kw value) was determined. The class given is physicochemical. To be noted: reversed-phase HPLC, methanol/buffer pH 7.4. Put shortly: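 Reversed-phase HPLC on an RP-8 column (5 µm), eluent methanol/aqueous phase adjusted to pH 7.4 with 1/60 M Soerensen buffer, detection at 254 nm. log k′ measured at 70%, 60% and 50% methanol, then extrapolated to 0% methanol by linear regression to give log kw.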

For a further series, the system named is CCRF-CEM. Kind of series: The compound was tested for inhibition of P-glycoprotein mediated daunomycin efflux in multidrug resistant CCRF-CEM vcr1000 cells. The class given is functional, cell-based. To be noted: Homo sapiens. The gist of the method:
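Vincristine-selected CCRF-CEM vcr1000 T-lymphoblasts grown in RPMI1640 with 10% FCS, selecting agent removed at least 1 week before use. Cells at 1 × 10^6/mL preloaded with 3.2 µM daunomycin (final) for 30 min at 37 °C, pelleted, then resuspended in 37 °C medium with modulator (eight concentrations, 1:2.5 dilutions, 3 nM–500 µM range). Samples taken at 0, 60, 120, 180 and 240 s into ice-cold stop medium containing verapamil (10 µg/mL final). An exponential fit gives the first-order rate constant (Vmax/Km) as the slope at time zero. Efflux in parental CCRF-CEM cells, set to equal initial fluorescence, is subtracted as passive diffusion. EC50 comes from Vmax/Km versus concentration, as mean ± SD of at least three independent experiments.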

Each structure is given as a SMILES string.

`Cc1ccc(C(=O)N2c3ccccc3[C@H](N3CCCC3)[C@@H](O)[C@@H]2C)cc1` showed a logP in series [1] of 3.34. Moreover, the Log kw in series [2] is given as 4.2. The same molecule showed an EC50 in the series on CCRF-CEM of 7.98 µM.
Take `Cc1ccc(C(=O)N2c3ccccc3[C@H](N3CCN(Cc4ccccc4)CC3)[C@@H](O)[C@@H]2C)cc1`: the logP in series [1] is 4.51. The Log kw in series [2] is reported as 6.1. The molecule further had an EC50 with CCRF-CEM of 0.43 µM.
The like results for `CC1(C)Oc2ccc(C#N)cc2[C@H](NCc2ccccc2)[C@H]1O` were, in that order, 3.12, 4.35 and 59.1 µM.
In series [1], `CC(C)(C)OC(=O)CN[C@H]1c2cc(C#N)ccc2OC(C)(C)[C@@H]1O` yielded a logP of 1.79. Besides, a half-maximal response in the series with CCRF-CEM (EC50) required 46.8 µM.
Consider `Cc1ccc(C(=O)O[C@H]2[C@H](C)Nc3ccccc3[C@@H]2N2CCCC2)cc1`, for which the logP in series [1] was 3.92. Moreover, the Log kw in series [2] was 5.47. The EC50 with CCRF-CEM turned out to be 5.64 µM.
Molecule `CCN(CC)CCCC(C)N[C@H]1c2ccccc2N[C@@H](C)[C@@H]1OC(=O)c1ccc(C)cc1` (stereo partly drawn) showed a logP in series [1] of 4.78. The molecule further showed an EC50 with CCRF-CEM of 0.34 µM.
Consider `CC1(C)Oc2ccc(C#N)cc2[C@H](N2CCN(Cc3ccccc3)CC2)[C@H]1O`, for which the logP in series [1] stood at 3.11. Besides, the Log kw in series [2] stood at 5.53. Moreover, it took 0.64 µM to reach a half-maximal effect in the series with CCRF-CEM (EC50).
`CCN(CC)CCCC(C)N[C@H]1c2ccccc2N(C(=O)c2ccc(C)cc2)[C@@H](C)[C@@H]1O` (stereo partly drawn): the log partition coefficient (logP) in series [1] came out at 4.2. Besides, it took 1.96 µM to reach a half-maximal effect in the series with CCRF-CEM (EC50).
Molecule `CN[C@H]1c2cc(C#N)ccc2OC(C)(C)[C@@H]1O` gave a logP in series [1] of 1.24. Moreover, the EC50 with CCRF-CEM is 1430 µM.
The like results for `CC(C)(C)OC(=O)CN(Cc1ccccc1)[C@H]1c2cc(C#N)ccc2OC(C)(C)[C@@H]1O` were, in that order, 3.76 and 2.43 µM.
As for `Cc1ccc(C(=O)N2c3ccccc3[C@H](NCc3ccccc3)[C@@H](O)[C@@H]2C)cc1`, the logP in series [1] was 4.52. Moreover, the Log kw in series [2] is reported as 5.38. In the series with CCRF-CEM, this molecule came in with an EC50 of 3.26 µM.
